Test results reported in article PMC9486889 (Japanese Journal of Clinical Oncology, 2022).

Assay: Phase I dose-escalation: DLT/MTD and treatment-emergent adverse events
Assay type: in vivo, Japanese patients
Method in brief: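 Open-label, non-randomized 3+3 dose escalation, starting at 30 mg oral BIW with planned escalation to 50 mg, in continuous 4-week cycles. The DLT window was 28 days from first dose. DLTs were grade 4 hematologic toxicity, grade ≥3 febrile neutropenia, grade 3 thrombocytopenia with significant bleeding, other grade ≥3 non-hematologic toxicity, or troponin rising on 3 consecutive days. AEs were coded by MedDRA 19.1 and graded by CTCAE 4.03.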

## Nc1cc(F)ccc1NC(=O)c1ccc(CNC(=O)/C=C/c2cccnc2)cc1 [HBI-8000, tucidinostat]
30 mg BIW (N = 7)
  Grade 3: Number of patients with at least one TEAE: 5 (71.4) n (%)
  Grade 3 TEAE: Abdominal pain: 0 (0) n (%)
  Grade 3 TEAE: Alanine aminotransferase increased: 0 (0) n (%)
  Grade 3 TEAE: Anaemia: 1 (14.3) n (%)
  Grade 3 TEAE: Blood creatine phosphokinase increased: 1 (14.3) n (%)
  Grade 3 TEAE: Enterocolitis: 0 (0) n (%)
  Grade 3 TEAE: Erythema multiforme: 0 (0) n (%)
  Grade 3 TEAE: Erythema nodosum: 0 (0) n (%)
  Grade 3 TEAE: Hyperglycaemia: 0 (0) n (%)
  Grade 3 TEAE: Hypertriglyceridaemia: 0 (0) n (%)
  Grade 3 TEAE: Lymphocyte count decreased: 1 (14.3) n (%)
  Grade 3 TEAE: Neutropenia: 1 (14.3) n (%)
  Grade 3 TEAE: Parkinsonism: 1 (14.3) n (%)
  Grade 3 TEAE: Pyrexia: 0 (0) n (%)
  Grade 3 TEAE: Rash generalized: 1 (14.3) n (%)
  Grade 3 TEAE: Thrombocytopenia: 0 (0) n (%)
  Grade 4: Number of patients with at least one TEAE: 0 (0) n (%)
  Grade 4 TEAE: Abdominal pain: 0 (0) n (%)
  Grade 4 TEAE: Alanine aminotransferase increased: 0 (0) n (%)
  Grade 4 TEAE: Anaemia: 0 (0) n (%)
  Grade 4 TEAE: Blood creatine phosphokinase increased: 0 (0) n (%)
  Grade 4 TEAE: Enterocolitis: 0 (0) n (%)
  Grade 4 TEAE: Erythema multiforme: 0 (0) n (%)
  Grade 4 TEAE: Erythema nodosum: 0 (0) n (%)
  Grade 4 TEAE: Hyperglycaemia: 0 (0) n (%)
  Grade 4 TEAE: Hypertriglyceridaemia: 0 (0) n (%)
  Grade 4 TEAE: Lymphocyte count decreased: 0 (0) n (%)
  Grade 4 TEAE: Neutropenia: 0 (0) n (%)
  Grade 4 TEAE: Neutrophil count decreased: 0 (0) n (%)
  Grade 4 TEAE: Parkinsonism: 0 (0) n (%)
  Grade 4 TEAE: Pyrexia: 0 (0) n (%)
  Grade 4 TEAE: Rash generalized: 0 (0) n (%)
  Grade 4 TEAE: Thrombocytopenia: 0 (0) n (%)
  Grade 4 TEAE: White blood cell count decreased: 0 (0) n (%)
  Number of patients with at least one related TEAE: 6 (85.7) n (%)
  TEAE: Abdominal pain: 1 (14.3) n (%)
  TEAE: Anaemia: 5 (71.4) n (%)
  TEAE: Back pain: 0 (0) n (%)
  TEAE: C-reactive protein increased: 1 (14.3) n (%)
  TEAE: Decreased appetite: 1 (14.3) n (%)
  TEAE: Diarrhoea: 3 (42.9) n (%)
  TEAE: Dysgeusia: 2 (28.6) n (%)
  TEAE: Fatigue: 3 (42.9) n (%)
  TEAE: Headache: 1 (14.3) n (%)
  TEAE: Hypertriglyceridaemia: 1 (14.3) n (%)
  TEAE: Hyperuricaemia: 2 (28.6) n (%)
  TEAE: Hypocalcaemia: 0 (0) n (%)
  TEAE: Hypokalaemia: 2 (28.6) n (%)
  TEAE: Insomnia: 1 (14.3) n (%)
  TEAE: Nasopharyngitis: 0 (0) n (%)
  TEAE: Nausea: 1 (14.3) n (%)
  TEAE: Neutropenia: 1 (14.3) n (%)
  TEAE: Neutrophil count decreased: 2 (28.6) n (%)
  TEAE: Platelet count decreased: 3 (42.9) n (%)
  TEAE: Pyrexia: 1 (14.3) n (%)
  TEAE: Thrombocytopenia: 2 (28.6) n (%)
  TEAE: Weight decreased: 1 (14.3) n (%)
  TEAE: White blood cell count decreased: 3 (42.9) n (%)
30 mg BIW cohort
  TEAEs that led to dose reduction or dose delay: four
  TEAEs that led to treatment discontinuation: two
30 mg BIW cohort, six patients assessed, Cycle 1
  Dose-limiting toxicities: no dose-limiting toxicitys
40 mg BIW (N = 7)
  Grade 3: Number of patients with at least one TEAE: 4 (57.1) n (%)
  Grade 3 TEAE: Abdominal pain: 1 (14.3) n (%)
  Grade 3 TEAE: Alanine aminotransferase increased: 1 (14.3) n (%)
  Grade 3 TEAE: Anaemia: 0 (0) n (%)
  Grade 3 TEAE: Blood creatine phosphokinase increased: 0 (0) n (%)
  Grade 3 TEAE: Enterocolitis: 1 (14.3) n (%)
  Grade 3 TEAE: Erythema multiforme: 1 (14.3) n (%)
  Grade 3 TEAE: Erythema nodosum: 1 (14.3) n (%)
  Grade 3 TEAE: Hyperglycaemia: 1 (14.3) n (%)
  Grade 3 TEAE: Hypertriglyceridaemia: 1 (14.3) n (%)
  Grade 3 TEAE: Lymphocyte count decreased: 0 (0) n (%)
  Grade 3 TEAE: Neutropenia: 0 (0) n (%)
  Grade 3 TEAE: Neutrophil count decreased: 0 (0) n (%)
  Grade 3 TEAE: Parkinsonism: 0 (0) n (%)
  Grade 3 TEAE: Pyrexia: 1 (14.3) n (%)
  Grade 3 TEAE: Rash generalized: 0 (0) n (%)
  Grade 3 TEAE: Thrombocytopenia: 2 (28.6) n (%)
  Grade 3 TEAE: White blood cell count decreased: 1 (14.3) n (%)
  Grade 4: Number of patients with at least one TEAE: 2 (28.6) n (%)
  Grade 4 TEAE: Abdominal pain: 0 (0) n (%)
  Grade 4 TEAE: Alanine aminotransferase increased: 0 (0) n (%)
  Grade 4 TEAE: Anaemia: 0 (0) n (%)
  Grade 4 TEAE: Blood creatine phosphokinase increased: 0 (0) n (%)
  Grade 4 TEAE: Enterocolitis: 0 (0) n (%)
  Grade 4 TEAE: Erythema multiforme: 0 (0) n (%)
  Grade 4 TEAE: Erythema nodosum: 0 (0) n (%)
  Grade 4 TEAE: Hyperglycaemia: 0 (0) n (%)
  Grade 4 TEAE: Hypertriglyceridaemia: 0 (0) n (%)
  Grade 4 TEAE: Lymphocyte count decreased: 0 (0) n (%)
  Grade 4 TEAE: Neutropenia: 2 (28.6) n (%)
  Grade 4 TEAE: Neutrophil count decreased: 0 (0) n (%)
  Grade 4 TEAE: Parkinsonism: 0 (0) n (%)
  Grade 4 TEAE: Pyrexia: 0 (0) n (%)
  Grade 4 TEAE: Rash generalized: 0 (0) n (%)
